The values that follow come from ChEMBL document CHEMBL4825680, “Structure-based discovery of potent and selective small-molecule inhibitors targeting signal transducer and activator of transcription 3 (STAT3)” (Eur J Med Chem, 2021).

Experiment [1] concerns MDA-MB-468. Put plainly: Antiproliferative activity against human MDA-MB-468 cells assessed as reduction in cell viability after 72 hrs by CCK8 assay. The class given is functional, cell-based. Conditions: MDA-MB-468, 72 h. Summed up: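 Cells seeded at 1000–8000 per well were grown overnight, then exposed to 0.1–100 μM compound or 0.1% DMSO vehicle for 72 h. CCK-8 was added for 0.5–4 h at 37 °C and absorbance read at 480 nm. Viability = (OD compound − blank)/(OD vehicle − blank) × 100, with medium as blank. IC50 fitted from three independent experiments.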

Experiment [2] deals with T1, Signal transducer and activator of transcription 3 (Homo sapiens, UniProt P40763). As to the kind of experiment: Inhibition of STAT3 phosphorylation at Ser727 residue in human MDA-MB-468 cells at 3 uM after 3 hrs by Western blotting analysis. The class given is cell-based. In general terms: In western blotting, separated proteins are transferred to a membrane and probed.
T1 sequence (P40763 whole entry): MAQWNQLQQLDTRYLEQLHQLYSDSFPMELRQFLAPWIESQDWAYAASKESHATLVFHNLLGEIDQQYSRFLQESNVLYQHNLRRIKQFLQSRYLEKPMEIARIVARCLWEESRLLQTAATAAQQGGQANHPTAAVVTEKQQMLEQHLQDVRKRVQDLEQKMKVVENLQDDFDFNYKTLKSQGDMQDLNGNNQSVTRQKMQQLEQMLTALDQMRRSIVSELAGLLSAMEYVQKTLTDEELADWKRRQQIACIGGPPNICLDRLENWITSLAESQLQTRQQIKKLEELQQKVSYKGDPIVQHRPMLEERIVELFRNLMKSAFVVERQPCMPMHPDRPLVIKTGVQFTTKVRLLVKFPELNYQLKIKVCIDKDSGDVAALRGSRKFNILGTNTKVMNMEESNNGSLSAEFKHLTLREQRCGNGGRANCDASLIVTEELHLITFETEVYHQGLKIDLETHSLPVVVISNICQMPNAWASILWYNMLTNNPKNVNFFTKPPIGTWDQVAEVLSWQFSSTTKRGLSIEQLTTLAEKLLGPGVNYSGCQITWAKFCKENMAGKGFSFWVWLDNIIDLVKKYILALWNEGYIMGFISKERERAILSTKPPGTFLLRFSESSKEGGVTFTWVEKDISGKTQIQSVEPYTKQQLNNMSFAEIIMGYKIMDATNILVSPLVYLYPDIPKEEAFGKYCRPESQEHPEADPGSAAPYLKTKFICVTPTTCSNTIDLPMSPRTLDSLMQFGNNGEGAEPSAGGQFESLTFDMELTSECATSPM

In experiment [3] the target is T2, Signal transducer and activator of transcription 1-alpha/beta (Homo sapiens) (UniProt P42224).
T2 sequence (whole entry): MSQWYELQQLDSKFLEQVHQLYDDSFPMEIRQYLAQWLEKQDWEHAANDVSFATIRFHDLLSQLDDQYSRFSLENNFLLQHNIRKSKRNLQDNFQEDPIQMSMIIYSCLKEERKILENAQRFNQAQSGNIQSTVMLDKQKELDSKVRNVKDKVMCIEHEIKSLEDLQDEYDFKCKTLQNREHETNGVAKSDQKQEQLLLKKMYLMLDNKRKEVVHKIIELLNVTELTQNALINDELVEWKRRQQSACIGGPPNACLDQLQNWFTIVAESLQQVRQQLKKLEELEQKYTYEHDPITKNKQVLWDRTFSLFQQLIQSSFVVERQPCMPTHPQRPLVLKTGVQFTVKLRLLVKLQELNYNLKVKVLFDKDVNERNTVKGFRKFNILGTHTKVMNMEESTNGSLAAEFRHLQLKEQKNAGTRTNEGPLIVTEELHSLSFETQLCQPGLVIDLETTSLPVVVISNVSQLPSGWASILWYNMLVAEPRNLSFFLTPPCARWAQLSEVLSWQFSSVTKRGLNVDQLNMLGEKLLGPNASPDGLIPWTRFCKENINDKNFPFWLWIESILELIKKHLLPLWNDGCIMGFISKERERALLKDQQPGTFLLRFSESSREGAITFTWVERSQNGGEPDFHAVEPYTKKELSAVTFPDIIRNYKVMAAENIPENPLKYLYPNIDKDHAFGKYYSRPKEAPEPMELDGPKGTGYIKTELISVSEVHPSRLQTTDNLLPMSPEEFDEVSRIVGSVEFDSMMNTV
As to the kind of experiment: Inhibition of STAT1 phosphorylation at Y701 residue in human MDA-MB-231 cells at 0.3 to 3 uM after 3 hrs by Western blotting analysis. The class given is cell-based. Conditions: dose 0.3-3 µM.

In experiment [4] the test system is MDA-MB-468. As to the kind of experiment: Induction of apoptosis in human MDA-MB-468 cells assessed as late apoptotic cells at 1 uM after 48 hrs by Annexin-V-FITC/propidium iodide staining based flow cytometric analysis (reference value: 1.25%). The class given is functional. In general terms: In flow cytometry, cells or beads pass a laser one at a time.
In experiment [5] the target is T1, Signal transducer and activator of transcription 3. As to the kind of experiment: Inhibition of STAT3 in human HCC70 cells assessed as downregulation of Mcl-1 expression at 0.3 to 3 uM after 24 hrs by western blot analysis. Type of experiment: cell-based. Particulars: dose 0.3-3 µM. Summed up: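 TNBC cells given vehicle (0.1% DMSO) or graded compound levels for 24 h, lysed in RIPA with PMSF and phosphatase inhibitors. BCA-quantified lysate (20–50 µg) run on SDS-PAGE, transferred to PVDF, blocked in 5% BSA. Probed overnight at 4 °C for Bcl-xL, Mcl-1 and c-Myc, with β-actin. HRP secondary, ECL detection. Three independent experiments.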

Experiment [6] shares this target. As to the kind of experiment: Inhibition of STAT3 phosphorylation at Tyr705 residue in human MDA231-LM2-4175 cells after 3 hrs by Western blotting analysis. Conditions: dose 0.3-3 µM. Type of experiment: cell-based.
Experiment [7] has the same target. Put plainly: Inhibition of Flag-tagged STAT3 dimerization (unknown origin) expressed in HEK293T cells preincubated for 3 hrs followed by IL-3 stimulation by immunoprecipitation analysis. Particulars: dose 1-3 µM. Type of experiment: cell-based.
In another experiment the test system is Breast cancer cell line. As to the kind of experiment: Antitumor activity against patient-derived breast cancer cells xenografted in NOD/SCID mouse assessed as reduction in Mcl-1 expression at 5 to 15 mg/kg, iv administered once daily for 20 days by Western blotting analysis. Conditions: Homo sapiens, dose 5-15 mg/kg, time 20.0 day. The class given is functional, organism-based. A general note: Xenograft models place foreign cells or tissue in a host animal.

Another experiment relates to MDA231-LM2-4175. As to the kind of experiment: Induction of apoptosis in human MDA231-LM2-4175 cells assessed as increase in PARP cleavage at 1 uM after 48 hrs by Western blot analysis. The class given is functional, cell-based. The gist of the method:
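Breast cancer cells given vehicle (0.1% DMSO) or compound, then lysed in RIPA buffer with PMSF and phosphatase inhibitors. BCA-quantified lysate (20–50 µg) run on 8 or 12% SDS-PAGE and transferred to PVDF. Blocked in 5% BSA, probed overnight at 4 °C for PARP and cleaved caspase-7, HRP secondary, ECL detection. β-actin as loading control.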

The target in experiment [8] is T1, Signal transducer and activator of transcription 3. As to the kind of experiment: Inhibition of STAT3 phosphorylation at Tyr705 residue in human […] cells after 3 hrs by Western blotting analysis. Type of experiment: cell-based. Particulars: MDA-MB-468, dose 0.3-3 µM.
The subject of a further experiment is MDA-MB-231. As to the kind of experiment: Inhibition of cell migration in human MDA-MB-231 cells incubated for 12 to 96 hrs by wound healing assay. Conditions: dose 0.3-3 µM, time 12-96 hrs. The class given is functional, cell-based. The gist of the method: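 Cells grown to 100% confluence, then scratched with a pipette tip. Treated with 0–3 μM until vehicle-treated cells had migrated into the scratch. Images taken by microscope after about 12–96 h. Triplicate experiments.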

Experiment [9] in a line: Induction of apoptosis in human MDA231-LM2-4175 cells assessed as viable cells at 3 uM after 48 hrs by Annexin-V-FITC/propidium iodide staining based flow cytometric analysis (reference value: 94.4%). Particulars: read-out: Activity. Type of experiment: functional.

The structures appear in SMILES notation. Activity calls are given as the source filed them. No cut-off for these calls is given here.

For `O=C(Cc1c(-c2ccccc2)nc2ccccn12)Nc1ccc2c(c1)S(=O)(=O)C=C2`, the IC50 (as a rule, the concentration needed to halve the response being measured) with MDA-MB-468 [1] amounted to 2500 nM. Besides, the inhibition result in experiment [2] and in experiment [3] was “inactive” throughout. For the same compound, in the experiment with MDA-MB-468 [4], the Activity is given as 16.6%. Moreover, in experiment [5], the inhibition result is “Active”. Moreover, the inhibition result (in experiment [6]; in experiment [7]; in [8]; in the experiment on MDA-MB-231) was “Dose-Dependent Effect” in each case. Also, the result in the experiment on Breast cancer cell line and with MDA231-LM2-4175 was Active. The viability at 3 µM in experiment [9] is 83.4%.
